An excerpt weighted towards active compounds, which were near 5.7% of everything screened.
Beta apoptosis = beta cell apoptosis inhibition | INS-1E cytokine-induced death, ATP luminescence, 48 h; percent of positive-control rescue, neutral wells zero | protection from apoptosis, % (no concentration beside the values) | 300,000 compounds, 0.8% hits | AID 435005;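 active = Every replicate reaches about 75%, or at least half do and their mean reaches it too, limit read from the data; inconclusive = At least half of replicates reach the limit but their mean does not; inactive = Under half of replicates reach the limit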;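 also: 0% = cytokine-treated negative control wells and 100% = positive control rescue; higher means more ATP so stronger rescue from cytokine killing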
T cruzi repl = T. cruzi replication inhibition. T. cruzi beta-gal in NIH3T3, luminescence, 90 h. 300,000 compounds, 1.4% hits. inhibition, % (test concentration not listed);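 active = mean inhibition across valid replicates above about 55%, limit read from the data; inconclusive = mean below that limit but half or more replicates reach it; inactive = mean below it, under half of replicates reach it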;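 also: signal also drops with host cell toxicity which is not excluded here; 0% = plate median of DMSO wells and 100% = zero luminescence signal; higher percent means less beta-gal luminescence so fewer parasites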
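Assay system: NIH/3T3 fibroblasts plus reporter T. cruzi. Amount: NIH/3T3 cells, 5,000 per well. Buffer or medium: DMEM, 2% fetal bovine serum. Doses: compound pinned at 50 nL/well, DMSO. Schedule: ≥90 h infection period, 3 h prior cell attachment. Signal: luminescent β-galactosidase signal after 60 min lysis. Read-out: parasite load inhibition, %.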
SKKanGAS inh = inhibitors of SKKanGAS S. pyogenes growth in kanamycin (SK-promoter or general growth effect); BacTiter-Glo, 6 h; inhibition, % at 7.5 µM; 300,000 compounds, 1.3% hits; AID 1662;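 active = mean replicate score, as percent of positive control median, at least 50; inconclusive = mean below 50 but one replicate at or above 50; inactive = mean and every replicate below 50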;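 also: strain carries kanamycin resistance gene driven by streptokinase promoter and grows in 40 µg/ml kanamycin; loss of luminescence reflects streptokinase promoter inhibition or plain growth inhibition; 0% = median of DMSO wells and 100% = positive control at its reference dose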
Calb FLC = C. albicans growth modulation with fluconazole | growth inhibition, % (no concentration beside the values) | C. albicans CaCi-2 (fluconazole-resistant clinical isolate) + fluconazole, Alamar Blue growth, 48 h | 300,000 compounds, 0.57% hits;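 active = growth inhibition above about 58% in most replicates, limit read from the data, passing the limit was not always enough; inconclusive = exactly half the replicates above a set limit; inactive = most replicates below a set limit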;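 also: all wells also contain fluconazole at 8 µg/ml as a sub-toxic cotreatment; 0% = median of DMSO wells and 100% = median of geldanamycin control wells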
CSC inhib = blocks cancer stem cells. cancer stem cell-like cells viability, luminescence. inhibition, % at 7.5 µM. 300,000 compounds, 1.1% hits. AID 2717; in the data active = inhibition above about 75%; inconclusive = no clear call, values can overlap the other calls; tested in HMLE shEcad cells
Mdm2 MdmX PPI = inhibitors of human Mdm2/MdmX interaction; O15151+Q00987; SaOS-2 split-luciferase Mdm2/MdmX complementation, luminescence; inhibition, % at 8 µM; 330,000 compounds, 3% hits;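 active = inhibition of at least 50% at 8 µM in the primary screen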
Target sequence (O15151 whole entry, looked up): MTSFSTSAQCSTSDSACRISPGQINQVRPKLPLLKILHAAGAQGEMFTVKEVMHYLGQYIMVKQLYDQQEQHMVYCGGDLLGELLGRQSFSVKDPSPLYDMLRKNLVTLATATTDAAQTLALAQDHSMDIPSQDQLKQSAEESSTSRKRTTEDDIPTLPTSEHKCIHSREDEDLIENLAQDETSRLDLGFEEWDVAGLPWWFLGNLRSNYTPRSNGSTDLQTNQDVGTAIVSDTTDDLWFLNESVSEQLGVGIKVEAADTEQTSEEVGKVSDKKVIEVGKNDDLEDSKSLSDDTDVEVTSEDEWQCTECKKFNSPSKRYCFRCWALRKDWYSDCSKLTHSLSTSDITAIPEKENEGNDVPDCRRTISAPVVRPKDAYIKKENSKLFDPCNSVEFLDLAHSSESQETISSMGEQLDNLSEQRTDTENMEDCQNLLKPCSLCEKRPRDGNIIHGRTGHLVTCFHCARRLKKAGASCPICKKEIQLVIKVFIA
Target sequence (Q00987 whole entry, looked up): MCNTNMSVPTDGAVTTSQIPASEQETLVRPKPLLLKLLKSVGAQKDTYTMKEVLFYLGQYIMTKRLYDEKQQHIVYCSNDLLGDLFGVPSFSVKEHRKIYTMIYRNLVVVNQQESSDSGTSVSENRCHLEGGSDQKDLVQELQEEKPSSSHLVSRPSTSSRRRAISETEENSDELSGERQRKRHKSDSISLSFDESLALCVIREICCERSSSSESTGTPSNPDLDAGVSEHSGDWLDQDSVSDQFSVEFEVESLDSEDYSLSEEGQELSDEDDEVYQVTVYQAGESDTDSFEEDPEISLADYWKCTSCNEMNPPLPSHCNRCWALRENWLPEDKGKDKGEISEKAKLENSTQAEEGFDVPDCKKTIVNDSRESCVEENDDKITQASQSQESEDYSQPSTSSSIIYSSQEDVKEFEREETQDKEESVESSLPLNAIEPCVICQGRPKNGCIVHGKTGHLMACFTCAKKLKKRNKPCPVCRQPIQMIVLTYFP
Mdm2-MdmX conf = confirmation of human Mdm2/MdmX interaction inhibitors | shares compounds with Mdm2 MdmX PPI | Mdm2-MdmX binding, luminescent assay | inhibition, % at 8 µM | 10,000 compounds, 55% hits | AID 489028; in the data active = inhibition above about 40%
Full FLuc ctr = full-length luciferase inhibition in Mdm2/MdmX counter-screen | shares compounds with Mdm2 MdmX PPI | inhibition, % at 8 µM | SaOS-2 full-length luciferase counterscreen, luminescence | 6,200 compounds, 77% hits | AID 504607;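 active = mean inhibition at 8 µM reaching about 37%, which flags the compound as non-specific, limit read from the data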;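 also: p53-null SaOS-2 cells with luciferase driven by a doxycycline-inducible promoter; compound on cells about two nights before reading with doxycycline added after day one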
The depositor's hits bear a star; u = inconclusive; x = no result given.

SMILES	Beta apoptosis	T cruzi repl	SKKanGAS inh	Calb FLC	CSC inhib	Mdm2 MdmX PPI	Mdm2-MdmX conf	others
CCN(C(=O)CSc1ncccn1)C1CCS(=O)(=O)C1 (stereo not given)	-5	-7	-3	14	-1	14	x
COc1ccc(-c2ccccc2[C@H]2[C@@H]3C=CC[C@@H](C)[C@@H]3C(=O)N2Cc2ccccc2)cc1	x	x	x	x	x	69*	22
C=CCn1c(SCC(=O)NC2(C)CCS(=O)(=O)C2)nc2ccccc21 (stereo not given)	2	x	x	x	-5	-9	x
COc1ccc([N+](=O)[O-])cc1Nc1c2ccccc2nc2ccccc12	66	33	2	-2	131*	64*	63*	Full FLuc ctr=63*
CS(=O)(=O)Nc1cccc(S(=O)(=O)N2CCN(C(=O)c3ccccc3)CC2)c1	-1	2	-3	-4	x	17	x
COc1ccc(C2Oc3ccccc3C3=C2C(c2cccs2)n2ncnc2N3)cc1 (stereo not given)	2	23	78*	9	53	72*	70*	Full FLuc ctr=30
CCOc1ccc2[nH]c(C(=O)N/N=C/c3ccc(OC)cc3)cc2c1	34	-23	0	50	51	53*	56*	Full FLuc ctr=96*
N#Cc1c(NC(=O)CSc2nc3ccccc3s2)sc2c1CCCC2	-2	-4	-6	3	-5	26	x
CC(C)[C@H](N)c1cn([C@@H](CC(N)=O)C(=O)N2CCNCC2)nn1	7	x	x	x	22	4	x
O=C(NCc1ccccc1F)C1CCCN1C(=O)Nc1ccc(Cl)cc1 (stereo not given)	-1	-1	-5	-3	-10	17	x
NNC(=S)Nc1ccc(S(=O)(=O)N2CCCCC2)cc1	-1	4	-1	7	11	13	x
Cc1ccccc1/C=C/C(=O)c1ccc([N+](=O)[O-])o1	122*	50	62*	16	41	100*	86*	Full FLuc ctr=55*
COc1ccc(-c2csc3nc(-c4ccc(C)cc4)oc(=O)c23)cc1OC	17	-8	4	9	23	92*	21
Cc1c(C#N)c(NC(=O)CCl)n(Cc2cccs2)c1C	6	61*	1	-6	-1	94*	76*	Full FLuc ctr=38*
COc1cc(C(=O)Nc2ccc(-c3nc4cc(C)ccc4o3)c(O)c2)cc(OC)c1OC	28	6	103*	3	72	74*	52*	Full FLuc ctr=41*
COc1ccc(CNC(=O)Cn2nnc(-c3ccc(NC(=O)C4CCCCC4)cc3)n2)cc1	3	8	-10	u	8	61*	15
COc1cc(C2C(C#N)=C(N)Oc3cc(O)ccc32)cc2c1OCO2 (stereo not given)	-2	-2	-3	1	-2	57*	56*	Full FLuc ctr=59*
Cc1[nH]c2ccc(C(=O)N3CCN(c4ccccc4Cl)CC3)cc2c1C	-5	36	25	x	51	28	x
O=C(c1c(F)c(F)c(F)c(F)c1F)N1CCN(c2cccc(C(F)(F)F)c2)CC1	8	8	3	2	46	58*	16
COc1ccc(-c2cn[nH]c2-c2ccc(OCc3ccccc3)cc2O)cc1	-11	17	75*	-7	102*	78*	77*	Full FLuc ctr=55*
Fc1ccc(Nc2nc(-c3ccncc3)nc3ccccc23)cc1F	8	u	13	-12	0	82*	81*	Full FLuc ctr=64*
CCOc1ccccc1N1CCN(C(=O)CSc2ccc3c(c2)OCCO3)CC1	-8	x	x	x	x	15	x
COc1cccc(/C=C2\SC(=S)N(CCC(=O)N3CCCCC3CCO)C2=O)c1 (stereo not given)	-33	-4	-6	-1	20	77*	45*	Full FLuc ctr=40*
CCn1c(SCC(=O)Nc2cccc(NC(C)=O)c2)nc2c([nH]c3ccccc32)c1=O	x	-10	18	-4	-8	78*	31
COc1ccc(NC(=O)CCn2c(=S)[nH]c3ccccc3c2=O)cc1OC	5	-12	6	-1	-9	6	x
SMILES	Beta apoptosis	T cruzi repl	SKKanGAS inh	Calb FLC	CSC inhib	Mdm2 MdmX PPI	Mdm2-MdmX conf	others
CCOC(=O)c1c(C)[nH]c(C(=O)N/N=C/c2cccc(OC)c2)c1C	0	-12	-6	-15	50	53*	39
Cc1nc2ccccc2c(=O)n1/N=C/c1c(O)ccc2oc3c(c12)CCCC3	93*	28	22	0	82*	63*	38	Full FLuc ctr=50*
CN(NS(C)(=O)=O)c1ncc(C(F)(F)F)cc1Cl	6	0	7	-14	-5	11	x
Cc1ccc(NC(=O)O/N=C/c2c(C)nn(C(C)(C)C)c2C)cc1Cl	-2	9	17	-7	1	80*	92*	Full FLuc ctr=54*
COc1ccccc1CCNC(=O)C(=O)NCC1CCCN1S(=O)(=O)c1ccccc1 (stereo not given)	6	19	-10	1	x	17	x
CCCCCCCCCC(=O)N1c2ccccc2NC(=O)C1CC(=O)Nc1ccc(C(=O)O)cc1 (stereo not given)	-3	-4	7	-7	-7	-4	x
O=C(COC(=O)c1cnc(Cl)c(Cl)c1)NC1CC1	-5	x	x	x	-11	18	x
COc1ccccc1N(C)S(=O)(=O)c1ccc(C(=O)N(C)Cc2ccc(Cl)s2)cc1	5	x	x	x	x	16	x
COc1ccccc1NC(=O)CC12CC3CC(CC(Br)(C3)C1)C2	-8	6	-3	2	-25	-13	x
Cn1c(=O)n(CCc2ccccc2)c(=O)c2c1nc1n2CCCN1CCc1ccccc1	10	53	26	-1	41	65*	-4
c1ccc2c(c1)OCC(c1csc3ncnc(N4CCCCC4)c13)O2 (stereo not given)	2	6	11	-25	-8	65*	18
CN1CCN(C(c2ccc(C(F)(F)F)cc2)c2ccc3cccnc3c2O)CC1 (stereo not given)	81*	71*	87*	97*	98*	74*	73*	Full FLuc ctr=28
Oc1ccc(-c2nc3c4c(ncn3n2)-c2ccccc2CC42CCCC2)cc1	-5	44	95*	3	-6	78*	6
COc1ccc(Br)cc1[C@H]1[C@H]2C=CC[C@@H](C)[C@@H]2C(=O)N1Cc1ccccc1	x	4	42	-1	x	58*	37

Source: PubChem BioAssay (several laboratories)
